Measured values gathered from unrelated publications.
BRAF: Serine/threonine-protein kinase B-raf (BRAF, Homo sapiens, UniProt P15056)
BRAF V600E: Serine/threonine-protein kinase B-raf (BRAF, Homo sapiens, UniProt P15056, V600E)

SMILES	target	test	conditions	endpoint	value
COc1ccc2oc(-c3ccc4nc(N)oc4c3)c/c(=N\c3ccccc3NC(=O)CCN)c2c1	BRAF	binding	1 µM	remaining binding	98%
Cc1cc(O)c(-c2ccc([C@@H](C)CN(C)C)cc2)c2c1[nH]c(=O)c1sccc12	BRAF V600E	cell-free assay, inhibitor	0.1 µM, lysate	inhibition	-5.15%
CO[C@@H]1[C@H](N(C)C(=O)c2ccccc2)C[C@H]2O[C@]1(C)n1c3ccccc3c3c4c(c5c6ccccc6n2c5c31)C(=O)NC4	BRAF V600E	enzyme activity, inhibitor	1 µM	inhibition	0%
C[C@H]1CC[C@H](n2c3cnccc3c3cnc(Nc4ccc5c(n4)CCN(C(=O)CO)C5)nc32)CC1	BRAF V600E	cell-free assay	1 µM	remaining signal	82%
C1=C/COCc2cc(ccc2OCCN2CCCC2)Nc2nccc(n2)-c2cccc(c2)COC/1	BRAF V600E	binding	0.1 µM	remaining binding	85%
Cc1cc2c(C(N)=O)c(N)n(-c3c(C)ccc(O)c3C)c2nc1C	BRAF	enzyme activity, inhibitor, ADP detection	3.333 µM	inhibition	101%
C=CC(=O)N1CCC([C@@H]2CCNc3c(C(N)=O)c(-c4ccc(Oc5ccccc5)cc4)nn32)CC1	BRAF	enzyme activity, inhibitor	1 µM	inhibition	0%
CCCCC(=O)Nc1ccc(-c2ccc3ncn(CCC)c(=O)c3c2)cn1	BRAF V600E	binding, competition with immobilised ligand	0.5 µM	remaining binding	95%
CN1CCN(C(=O)c2ccc(NC(=O)Nc3ccc(N(C)c4ccnc(Nc5ccc(CS(C)(=O)=O)cc5)n4)cc3)cc2)CC1	BRAF V600E	binding	1 µM	remaining binding	85%
CC#CC(=O)N1CCC[C@H]1c1nc(-c2ccc(C(=O)Nc3ccccn3)cc2)c2c(N)nccn12	BRAF	enzyme activity, inhibitor	1 µM	inhibition	43%
COc1ccc2[nH]c3c4[nH]c5ccc(OC)cc5c4c4c(c3c2c1)C(=O)NC4=O	BRAF	binding, competition with immobilised ligand	1 µM	remaining binding	86%
N#Cc1ccc(NC(=O)Nc2ccccc2)cc1	BRAF V600E	cell-free assay, competition with immobilised ligand	25 µM	remaining binding	100%
Cc1ccc(NC(=O)c2ccnc(C(F)(F)F)c2)cc1-c1cc(OCCO)nc(N2CCOCC2)c1	BRAF	binding, competition with immobilised ligand	1 µM	remaining binding	0.4%
C=CC(=O)N1CCC[C@@H](n2nc(-c3ccc(Oc4ccccc4)cc3)c3c(N)ncnc32)C1	BRAF V600E	enzyme activity, inhibitor	1 µM	inhibition	61%
